The results in this text go back to ChEMBL document CHEMBL2384953, “Design and synthesis of L- and D-phenylalanine derived rhodanines with novel C5-arylidenes as inhibitors of HCV NS5B polymerase” (Bioorg Med Chem, 2013).

Molecules are shown by their SMILES. Bounds are passed on as bounds.

The test system of data set [1] is Hepatitis C virus. As to the kind of experiment: Inhibition of HCV genotype 1b recombinant NS5B Cdelta21 polymerase assessed as inhibition of radioactive UMP incorporation into nascent RNA using […] template-primer after 1hr by liquid scintillation counting analysis. More on the design: species or system Hepatitis C virus subtype 1b. In outline: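 Recombinant HCV NS5BCΔ21 (genotype 1b), homopolymeric poly rA/U12 template-primer. Read-out is radioactive UMP incorporated into nascent RNA. Dose-response at 8-10 compound concentrations, in duplicate, two independent experiments. IC50 interpolated from nonlinear regression fits; mean ± SD.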

Data set [2] deals with Hepatitis C virus. The experiment in a line: Antiviral activity against hepatitis C virus infected in human hepatoma cells assessed as inhibition of HCV replication at 100 uM. In kind it is functional, Hepacivirus hominis.
The nature of data set [3]: Cytotoxicity against human hepatoma cells. In kind it is cell-based.
Data set [4] deals with RNA-directed RNA polymerase (Hepacivirus hominis, UniProt O39930, M423T). As to the kind of experiment: Inhibition of HCV NS5B polymerase M423T mutant assessed as inhibition of radioactive UMP incorporation into nascent RNA using […] template-primer after 1hr by liquid scintillation counting analysis. In outline: (§1)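 Mutant counterscreen with recombinant NS5BCΔ21 mutants: P495L (probe for TP-I site), M423T (TP-II), M414T (PP-I). Radioactive UMP incorporation into nascent RNA on poly rA/U12 template-primer, run as for wild-type. IC50 from dose-response curves by nonlinear regression; mean ± SD of at least two independent experiments in duplicate.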
RNA-directed RNA polymerase (Hepacivirus hominis, UniProt O39930, M423T), sequence (O39930 entry or part of it M423T): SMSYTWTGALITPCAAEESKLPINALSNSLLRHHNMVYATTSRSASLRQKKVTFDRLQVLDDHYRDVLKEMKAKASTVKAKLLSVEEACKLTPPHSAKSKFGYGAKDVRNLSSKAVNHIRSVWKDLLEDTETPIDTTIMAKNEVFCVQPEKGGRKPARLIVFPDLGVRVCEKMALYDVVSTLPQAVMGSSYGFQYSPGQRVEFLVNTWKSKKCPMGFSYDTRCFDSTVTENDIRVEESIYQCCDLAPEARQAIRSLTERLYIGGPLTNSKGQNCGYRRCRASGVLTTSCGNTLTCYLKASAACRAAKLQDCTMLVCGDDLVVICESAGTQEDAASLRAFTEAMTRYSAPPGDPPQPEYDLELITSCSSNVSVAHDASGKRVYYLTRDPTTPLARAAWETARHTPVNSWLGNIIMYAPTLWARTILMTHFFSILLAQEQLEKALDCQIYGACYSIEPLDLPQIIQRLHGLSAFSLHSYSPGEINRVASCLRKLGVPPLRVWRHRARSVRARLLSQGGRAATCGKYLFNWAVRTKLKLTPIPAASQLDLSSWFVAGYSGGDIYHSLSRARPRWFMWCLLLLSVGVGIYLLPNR

The test system of data set [5] is Hepacivirus hominis. As to the kind of experiment: Selectivity ratio of IC50 for HCV NS5B polymerase M423T mutant to IC50 for wild type HCV NS5B polymerase. The procedure, abridged:
(§2)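 Recombinant HCV NS5BCΔ21 (genotype 1b), wild type and the P495L, M423T and M414T mutants, each assayed for incorporation of radioactive UMP into nascent RNA on homopolymeric poly rA/U12 template-primer. IC50s came from nonlinear regression of dose-response curves (8-10 compound concentrations, duplicate, at least two independent experiments, mean ± SD). The ratio is mutant IC50 over wild-type IC50.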

Data set [6] concerns the target RNA-directed RNA polymerase (Hepacivirus hominis, UniProt O39930, P495L). As to the kind of experiment: Inhibition of HCV NS5B polymerase P495L mutant assessed as inhibition of radioactive UMP incorporation into nascent RNA using […] template-primer after 1hr by liquid scintillation counting analysis. In outline:
as §1

The target in data set [7] is RNA-directed RNA polymerase (Hepacivirus hominis, UniProt O39930, M414T). The experiment in a line: Inhibition of HCV NS5B polymerase M414T mutant assessed as inhibition of radioactive UMP incorporation into nascent RNA using […] template-primer after 1hr by liquid scintillation counting analysis. The procedure, abridged: as §1
RNA-directed RNA polymerase (Hepacivirus hominis, UniProt O39930, M414T), sequence (O39930 entry or part of it M414T): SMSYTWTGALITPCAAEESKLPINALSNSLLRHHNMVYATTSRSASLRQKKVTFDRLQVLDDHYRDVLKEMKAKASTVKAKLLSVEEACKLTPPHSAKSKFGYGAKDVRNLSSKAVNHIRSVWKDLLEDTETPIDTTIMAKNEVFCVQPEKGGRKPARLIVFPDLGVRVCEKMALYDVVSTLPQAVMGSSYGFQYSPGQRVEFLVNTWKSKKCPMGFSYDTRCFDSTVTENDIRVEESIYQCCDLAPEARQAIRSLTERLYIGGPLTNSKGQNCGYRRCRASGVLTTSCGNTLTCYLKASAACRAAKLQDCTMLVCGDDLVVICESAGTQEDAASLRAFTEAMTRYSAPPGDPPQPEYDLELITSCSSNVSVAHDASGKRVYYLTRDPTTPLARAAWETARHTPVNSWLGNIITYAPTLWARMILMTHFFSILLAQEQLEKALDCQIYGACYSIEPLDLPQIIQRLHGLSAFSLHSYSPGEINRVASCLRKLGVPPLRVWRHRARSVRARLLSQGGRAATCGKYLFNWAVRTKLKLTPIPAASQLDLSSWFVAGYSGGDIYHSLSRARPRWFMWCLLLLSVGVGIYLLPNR
Data set [8] concerns Hepacivirus hominis. As to the kind of experiment: Selectivity ratio of IC50 for HCV NS5B polymerase M414T mutant to IC50 for wild type HCV NS5B polymerase. The procedure, abridged:
as §2

Data set [9] relates to Hepacivirus hominis. As to the kind of experiment: Selectivity ratio of IC50 for HCV NS5B polymerase P495L mutant to IC50 for wild type HCV NS5B polymerase. The procedure, abridged: as §2

RNA-directed RNA polymerase (Hepacivirus hominis, UniProt O39930, P495L), sequence (O39930 entry or part of it P495L): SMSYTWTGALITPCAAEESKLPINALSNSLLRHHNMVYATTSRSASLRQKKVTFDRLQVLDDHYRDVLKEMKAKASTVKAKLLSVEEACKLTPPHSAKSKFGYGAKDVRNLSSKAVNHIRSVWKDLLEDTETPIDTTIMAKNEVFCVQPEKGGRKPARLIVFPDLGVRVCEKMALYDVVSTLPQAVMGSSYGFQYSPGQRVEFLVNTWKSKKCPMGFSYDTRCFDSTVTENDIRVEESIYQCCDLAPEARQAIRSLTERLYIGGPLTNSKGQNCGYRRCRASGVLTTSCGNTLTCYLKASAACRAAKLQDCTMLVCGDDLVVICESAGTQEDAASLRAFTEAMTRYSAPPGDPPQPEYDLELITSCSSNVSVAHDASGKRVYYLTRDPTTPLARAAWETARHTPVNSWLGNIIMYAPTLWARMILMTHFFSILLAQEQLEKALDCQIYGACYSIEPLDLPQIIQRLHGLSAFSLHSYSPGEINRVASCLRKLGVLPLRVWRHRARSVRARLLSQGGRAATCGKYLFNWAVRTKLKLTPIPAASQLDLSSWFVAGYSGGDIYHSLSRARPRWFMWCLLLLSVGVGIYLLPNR

One may read the IC50 as the concentration at which inhibition is half-maximal. As to `O=C(O)[C@H](Cc1ccccc1)N1C(=O)/C(=C/c2cccc(Oc3cccc(Cl)c3)c2)SC1=S`, the IC50 in data set [1] was 4.1 µM.
Take `O=C(O)[C@H](Cc1ccccc1)N1C(=O)/C(=C/c2cccc(Cl)c2)SC1=S`: the IC50 in data set [1] worked out at 26.6 µM.
Take `O=C(O)[C@H](Cc1ccccc1)N1C(=O)/C(=C/c2cccc(Oc3cccc(F)c3)c2)SC1=S`: the IC50 in data set [1] was determined as 8.2 µM.
In general, inhibition refers to the share of the control response that was lost under treatment. As for `O=C(O)[C@H](Cc1ccccc1)N1C(=O)/C(=C/c2cccc(Cc3ccccc3)c2)SC1=S`, in data set [2], the inhibition at 100 µM worked out at 30%. The Activity entry in [3] is given as “Non-toxic”. In addition, the IC50 in data set [1] is 4.8 µM.
As for `O=C(O)[C@H](Cc1ccccc1)N1C(=O)/C(=C/c2cc(F)cc(F)c2)SC1=S`, in [1], the IC50 came out at 26 µM.
As for `O=C(O)[C@@H](Cc1ccccc1)N1C(=O)/C(=C/c2cccc(Oc3ccc(F)cc3)c2)SC1=S`, the IC50 in data set [1] was found to be 10.3 µM.
Take `O=C(O)[C@@H](Cc1ccccc1)N1C(=O)/C(=C/c2cccc(Oc3ccccc3)c2)SC1=S`: the IC50 in [1] amounted to 19.3 µM.
The same measure, in the same setting: the same measure for `O=C(O)[C@H](Cc1ccccc1)N1C(=O)/C(=C/c2ccc(F)c(F)c2)SC1=S`: 16.3 µM.
For `O=C(O)[C@H](Cc1ccccc1)N1C(=O)/C(=C/c2cccc(Oc3ccc(Cl)c(Cl)c3)c2)SC1=S`, the IC50 in data set [4] came out at 3 µM; in data set [1], 2.6 µM; in [6] it was 2.8 µM; in [7], 47.8 µM. Moreover, the Ratio IC50 in data set [5] is < 1.5; in data set [8], 16; in data set [9], < 1.5.
For `O=C(O)[C@H](Cc1ccccc1)N1C(=O)/C(=C/c2ccc(Cl)c(Cl)c2)SC1=S`, the IC50 in data set [1] stood at 19.4 µM.
As for `O=C(O)[C@H](Cc1ccccc1)N1C(=O)/C(=C/c2cccc(Oc3ccccc3)c2)SC1=S`, in [1], the IC50 worked out at 6.7 µM.
On the same count and under the same terms, in the case of `O=C(O)[C@H](Cc1ccccc1)N1C(=O)/C(=C/c2cccc(-c3ccccc3)c2)SC1=S` it was 16.6 µM; in that of `O=C(O)[C@H](Cc1ccccc1)N1C(=O)/C(=C/c2cccc(Oc3ccc(F)cc3)c2)SC1=S`, 12.5 µM.
Still for that read-out and setting: in the case of `O=C(O)[C@@H](Cc1ccccc1)N1C(=O)/C(=C/c2cccc(Oc3ccc(Cl)c(Cl)c3)c2)SC1=S` it was 5.4 µM.
On the same count and under the same terms, in the case of `O=C(O)[C@@H](Cc1ccccc1)N1C(=O)/C(=C/c2cccc(Oc3ccc(Cl)cc3)c2)SC1=S` it was 5.1 µM; in that of `O=C(O)[C@H](Cc1ccccc1)N1C(=O)/C(=C/c2ccc(Br)cc2)SC1=S`, 11.7 µM.
Take `O=C(O)[C@H](Cc1ccccc1)N1C(=O)/C(=C/c2cccc(Oc3ccc(Cl)cc3)c2)SC1=S`: the IC50 was 4.2 µM in data set [4], 3.4 µM in data set [1], 3.6 µM in data set [6] and 55.7 µM in data set [7]. Besides, the Ratio IC50 in [5] was < 1.5; in data set [8], 16; in data set [9], < 1.5.
Turning to `O=C(O)[C@H](Cc1ccccc1)N1C(=O)/C(=C/c2ccc(Cl)cc2)SC1=S`, the IC50 in data set [1] amounted to 22.3 µM.
As to `N#Cc1cccc(/C=C2\SC(=S)N([C@@H](Cc3ccccc3)C(=O)O)C2=O)c1`, the IC50 in data set [1] is 30.7 µM.
Same read-out and setting: the same measure for `O=C(O)[C@@H](Cc1ccccc1)N1C(=O)/C(=C/c2cccc(Oc3cccc(Cl)c3)c2)SC1=S`: 4.1 µM; for `O=C(O)[C@H](Cc1ccccc1)N1C(=O)/C(=C/c2cccc(Br)c2)SC1=S`: 7.4 µM.
For the compound `O=C(c1ccccc1)c1cccc(/C=C2\SC(=S)N([C@@H](Cc3ccccc3)C(=O)O)C2=O)c1`, the IC50 in data set [1] was 11.1 µM.
For `O=C(O)[C@H](Cc1ccccc1)N1C(=O)/C(=C/c2ccc(F)cc2)SC1=S`, the IC50 in data set [1] is 27.7 µM.
In the case of `O=C(O)[C@H](Cc1ccccc1)N1C(=O)/C(=C/c2cccc(OC/C=C\c3ccccc3)c2)SC1=S`, the concentration for half-maximal inhibition (IC50) in data set [1] was 6.4 µM.
For the compound `O=C(O)[C@H](Cc1ccccc1)N1C(=O)/C(=C/c2ccccc2Oc2ccccc2)SC1=S`, the IC50 in data set [1] was found to be 13.3 µM.
On the same count and under the same terms, in the case of `O=C(O)[C@H](Cc1ccccc1)N1C(=O)/C(=C/c2cccc(OCc3ccccc3)c2)SC1=S` it was 21.8 µM; in that of `COc1ccc(Oc2cccc(/C=C3\SC(=S)N([C@@H](Cc4ccccc4)C(=O)O)C3=O)c2)cc1`, 8.3 µM.
Same read-out and setting: the same measure for `O=C(O)[C@H](Cc1ccccc1)N1C(=O)/C(=C/c2ccc(Oc3ccccc3)cc2)SC1=S`: 50.7 µM.
